Test system: MS2 coat protein
Assay: apparent Kd, MS2 coat protein; higher = weaker binding; RNA-MaP array; FMN 200 µM where present
Procedure, shortened: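 Green signal from SNAP-549-labelled MS2 coat protein was normalised to red-channel RNA signal and to the median Fmax of control clusters. The protein was titrated from 0.7 or 1.5 nM, doubling to 3 µM, without and then with constant ligand, over designs transcribed by stalled E. coli RNA polymerase on Illumina sequencing-chip clusters, in 100 mM Tris-HCl pH 7.5, 80 mM KCl, 4 mM MgCl2, BSA, DTT, yeast tRNA and Tween-20. The apparent Kd is the median of filtered per-cluster binding-curve fits.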

[1] = designed as: ON switch for flavin mononucleotide, no ligand
[2] = ligand present: flavin mononucleotide, designed as: ON switch for flavin mononucleotide
[3] = designed as: OFF switch for flavin mononucleotide, no ligand
[4] = ligand present: flavin mononucleotide, designed as: OFF switch for flavin mononucleotide

Sequence: CACUCAGGCACAUGAGGAUCACCCAUGUCCCGGAAGCCGAGACAGGAUAUGUGCCUCGAAUGUGCACAGAAGGGUCUACUAUGU
- apparent Kd [1]: 374 nM
- apparent Kd [2]: 264 nM

Sequence: GGACGUCACAUUUACAUGAGGAUCACCCAUGUCGAAAGACAUGAGGAUAUGCAUCCUAAUUGGAUGCAGAAGGCAUGGACGUCC
- apparent Kd [1]: 335 nM
- apparent Kd [2]: 245 nM

Sequence: AUCAGCUCGUCAGGAUAUACGUCGCUGCGUCAGCAGUGUGGUAAGAUCACAUGAGGAUCACCCAUGUAGAAGGGACGAGCUGAU
- apparent Kd [3]: 19.3 nM
- apparent Kd [4]: 374 nM

Sequence: UCGUGAAGGACAGGAUAUGGACAUGAGGAUCACCCAUGUACAUGGGAUUAUAUACUGAAUUUAUACUAGAAGGGUUACAUAAAU
- apparent Kd [3]: 31.7 nM
- apparent Kd [4]: 19.8 nM

Sequence: UUACUACAUGAGGAUCACCCAUGUCAGGAUAUUGUCUAUACCUUGGAAUACGUGUCGACAAGAAGGGACUAUAU
- apparent Kd [3]: 21.1 nM
- apparent Kd [4]: 24 nM

Sequence: AUGGUGACGUAGAAGGGUGACAUGAGGAUCACCCAUGUGCCGAUAUUUCUCGAGAUAUGUCGGCCACAGGAUAUACGUACCAUC
- apparent Kd [1]: 39.3 nM
- apparent Kd [2]: 83.3 nM

Sequence: AUAGGUCAAGGAUAUACAUGAGGAUCACCCAUGUAAAUAACUCCAUCCAACUCCACAAGUAGAAGGUGAAAUAA
- apparent Kd [3]: 17 nM
- apparent Kd [4]: 16.5 nM

Sequence: UGUAGUUCAGGAUAUGAUGUUUAAUACAUGAGGAUCACCCAUGUAGAUCCUGAAUUAACAUCAGAAGGGAAUAUUU
- apparent Kd [3]: 20.7 nM
- apparent Kd [4]: 45.2 nM

Sequence: GUUGGAUGAGGAUAUCGAGGUUAGUACAUGAGGAUCACCCAUGUUAUCCAGGUGUCGGUUCGAGAAGGCAUUGGAC
- apparent Kd [3]: 32.6 nM
- apparent Kd [4]: 114 nM

Sequence: UUGCAGUGCGGGUAGGAUAUGUAGGGUGGUACAUGAGGAUCACCCAUGUGUCCACCCUUCGACCGGCAGAAGGGCCUAUCACUGC
- apparent Kd [1]: 17.1 nM
- apparent Kd [2]: 15.6 nM

Sequence: AGGAAACAUGAGGAUCACCCAUGUAAAAGGUGGGUAGGAUAUGCGAAAAGAAAAAGAAAAGCAGAAGGGCCAAGAA
- apparent Kd [1]: 101 nM
- apparent Kd [2]: 47.4 nM

Sequence: UAAACGUUCUAGAAGGUGCUAGCGAUAAGCUAGCAAGGAUAUAGACAUGAGGAUCACCCAUGUCUUUGUGACAUCGACAUACUU
- apparent Kd [3]: 9.03 nM
- apparent Kd [4]: 12.1 nM

Sequence: GUCUGCUCGUGAGGAUAUACAACACUGCUUCGGCAGUGUAUUAAGAUCACAUGAGGAUCACCCAUGUAGAAGGCACGAGCUGAU
- apparent Kd [3]: 14.1 nM
- apparent Kd [4]: 252 nM

Sequence: UUGAACGUCGUAGGAUAUGUAGGAUAUUCCUACAUGAGGAUCACCCAUGUUGACAUGGAAGAAGGACAGAAGGACGAUGUCCAU
- apparent Kd [1]: 567 nM
- apparent Kd [2]: 7.77 nM

Sequence: GUACGUGGACAGAAGGUGACAUGAGGAUCACCCAUGUUAGUUGAGGUAUCAGCGAUCUGCGUGAUUGAGGAUAUGUCUGCGGGC
- apparent Kd [3]: 11.9 nM
- apparent Kd [4]: 11.7 nM

Sequence: UUGGACGUCGUAGGAUAUGUAGGAUAUUCCUACAUGAGGAUCACCCAUGUUGACAUGGAAGAAGGACACAAGGACGAUGUCCAU
- apparent Kd [1]: 664 nM
- apparent Kd [2]: 15.8 nM

Sequence: ACGUUUUUUGAGGAUAUGCGACGUUCCUUCGUCGUAGAAGGCGAUACAUGAGGAUCACCCAUGUUUAUGGGCAU
- apparent Kd [3]: 119 nM
- apparent Kd [4]: 137 nM

Sequence: UAUAUAUAGUAAGGAUAUGUAAUUUUUUUAUAAACAGAAGGUACUGACAUGAGGAUCACCCAUGUUUUAGUGUGGGCAUGUAGA
- apparent Kd [3]: 107 nM
- apparent Kd [4]: 169 nM

Sequence: AAAACGGUAGGAUAUACAGUCCGUUGUCGAAUGAUGAAAAGACAUGAGGAUCACCCAUGUAGAAGGACCGAAAA
- apparent Kd [3]: 54.8 nM
- apparent Kd [4]: 125 nM

Sequence: UGGAUGGUAUGAGGAUAUGCGCGCGACACGCGCGCAGAAGGCAUGUCAAUAGACAUGAGGAUCACCCAUGUAUUAUCCAUCCAA
- apparent Kd [1]: 201 nM
- apparent Kd [2]: 14.8 nM

Sequence: GUAGCACAUGAUUUACAUGAGGAUCACCCAUGUAACAUGGGUAAGGAUAUUGAUGUGAAGUUAAUCAAGAAGGUACUAUGCUAC
- apparent Kd [1]: 9.65 nM
- apparent Kd [2]: 6.35 nM

Sequence: CGAUCUUCAGUCAGGAUAUGCUGGCACGAAGAGUUGUAGAAGGGACAUGAGGAUCACCCAUGUCGGACGUUGUA
- apparent Kd [3]: 19 nM
- apparent Kd [4]: 17.4 nM

Sequence: CAGUGCAAUGUAGGAUAUGCUCAGGAUAACUGAGCAGAAGGACAUGAGGAUCACCCAUGUACUAUGAAAGAUAAUAAAGCACUG
- apparent Kd [3]: 14.1 nM
- apparent Kd [4]: 18.3 nM

Sequence: UGAACGUUAGGAUAUACAUGAGGAUCACCCAUGUGUUAUGAGCAAUCAUCGAUAUGUUGUAGAAGGAACGCGCG
- apparent Kd [3]: 24.9 nM
- apparent Kd [4]: 26.3 nM

Sequence: GGAUGACAAAGUCAUCCAAUUCGAACAUGAGGAUCACCCAUGUAGGAUAUGCUACUCAAAGAGUAGCAGAAGGACAUGUGCCUU
- apparent Kd [3]: 31.7 nM
- apparent Kd [4]: 173 nM

Sequence: GUUAUUGACAAGAAGGCAUACAUGAGGAUCACCCAUGUUCUACAUGGAUAAUGAGGAUAUUGCCAAUACAUGAGGAUCACCCAG
- apparent Kd [3]: 68.3 nM
- apparent Kd [4]: 77.5 nM

Sequence: CAGCGGAGCCUAGGAUAUGCGACAUGAGGAUCACCCAUGUACGCCAAAACGUCACCAUGGGUCUCGCAGAAGGAGGAAACACUG
- apparent Kd [3]: 54.7 nM
- apparent Kd [4]: 24.3 nM

Sequence: GGGACCUACGAGAAGGGCUACAUGAGGAUCACCCAUGUAAAUCUUCGGGUGGCAGGAUAUCGGCGGCUACAGGAGGGCCAGGUC
- apparent Kd [4]: 38.3 nM

Sequence: GUCAGCUCGUGAGGAUAUACAACACUGCUUCGGCAGUGUAUUAAGAUCACAUGAGGAUCACCCAUGUAGAAGGCACGAGCUGGU
- apparent Kd [3]: 14.7 nM
- apparent Kd [4]: 260 nM

Sequence: GCACGACAUGUAGGAUAUCGAGCGCCGGGCGCUCGAGAAGGACAUGAGGAUCACCCAUGUAUUCUGAGUGACCGAGGUCGUGCA
- apparent Kd [3]: 53.9 nM
- apparent Kd [4]: 557 nM

Sequence: UGAUAGGAUAAAGGAUAUACGUGCUAGAGAUACUAGCAAAAUUUCCUCACAUGAGGAUCACCCAUGUAGAAGGUUAACCUAUCU
- apparent Kd [3]: 14.7 nM
- apparent Kd [4]: 57.1 nM

Sequence: GUGAACGGAGGAUAUAUAUGGGCAGCAUACGCUGCAGCUUCACAUGAGGAUCACCCAUGUAGAAGGCUGUACAC
- apparent Kd [3]: 7.64 nM
- apparent Kd [4]: 23.9 nM

Sequence: UUUUAACAUGAGGAUCACCCAUGUGAGGAUAUCGAAAUUUAUAUUUAUAUUAAUUAUACGAGAAGGCACAUUUU
- apparent Kd [3]: 79.2 nM
- apparent Kd [4]: 104 nM

Sequence: AAGACGUAAGGAUAUAUUAUGGGACAAUGAAGGAAGAUAAAACAUGAGGAUCACCCAUGUAGAAGGUGCAAAGA
- apparent Kd [3]: 45.9 nM
- apparent Kd [4]: 41.5 nM

Sequence: GCUGACGAUGUAGGAUAUCAGUAUAAUAAAUACUGAGAAGGACAUGAGGAUCACCCAUGUCUCCAACGUCAGCAGAGGAAACUC
- apparent Kd [3]: 15.9 nM
- apparent Kd [4]: 16.8 nM

Sequence: GCGUGAAAUGUAGGAUAUGACACAGGAAACUGGUCAGAAGGACAUGAGGAUCACCCAUGUAAUAAGUUCAAGAAUAACACAUGC
- apparent Kd [3]: 33.1 nM
- apparent Kd [4]: 75.5 nM

Sequence: CUAUUACGAGGAUAUGAUUUAAAUAACAUGAGGAUCACCCAUGUUUUUACGUUAUUAUGUUUAGAAGGCGUAUUGU
- apparent Kd [3]: 50.1 nM
- apparent Kd [4]: 31.4 nM

Sequence: UGUUGUAUUACAGGAUAUCUAGUAUAUUUAUUUAGAGAAGGGUAUUCACAUGAGGAUCACCCAUGUAUAUACGAGGAAGUUGUG
- apparent Kd [1]: 41.1 nM
- apparent Kd [2]: 40.2 nM

Sequence: UGGUACUAGGGAGGAUAUGGGAAGAUACAUGAGGAUCACCCAUGUUUAAUAAUGCCGAGAGGCAACUAGAAGGCCCUAGUACCU
- apparent Kd [1]: 253 nM
- apparent Kd [2]: 13.9 nM

Sequence: UUGCCACAUGAGGAUCACCCAUGUGAGGAUAUGGCCUGUUUGGCGUGUGCUGGUUCUGUCAGAAGGCGCGUGGG
- apparent Kd [3]: 31.6 nM
- apparent Kd [4]: 36.5 nM

Sequence: AUCAUGAGAGGAUAUACAUGAGGAUCACCCAUGUUCUUAUCUCGUCGUGCUCCAUUACGUAGAAGGCUCAUUUA
- apparent Kd [3]: 16 nM
- apparent Kd [4]: 49.2 nM

Sequence: GAGCUCAAUGAGAAGGGUUACAUGAGGAUCACCCAUGUCGACCUUGGCGUAACAGGAUAUCAUCGGGCUCAGUGCGUUGACCCA
- apparent Kd [3]: 24.9 nM
- apparent Kd [4]: 108 nM

Sequence: UUGUAGUGCGUAGGAUAUCAUUGAGGGUCACCCUGAGAAGGACGUGAGGACAUGAGGAUCACCCAUGUGGAUCACCCAUGUCAU
- apparent Kd [3]: 305 nM
- apparent Kd [4]: 462 nM

Sequence: CAGCCCUGAGGAUAUCCCUACUUGUACAUGAGGAUCACCCAUGUUCUCCUCCGGGCUUCGGGAGAAGGCAGGUCUC
- apparent Kd [3]: 15.9 nM
- apparent Kd [4]: 15.5 nM

Sequence: GUCUACCAGCUAGGAUAUGCAGUACAUUAAAAUGUAGAAGGAGCACGAUCCAGACAUGAGGAUCACCCAUGUGGGCGGUAGGCA
- apparent Kd [3]: 20.9 nM
- apparent Kd [4]: 18.6 nM

Sequence: UUAUAAAGUGUGAGGAUAUGCUGGUCGAUAGAUCAGCAGAAGGCACAUGAGGAUCACCCAUGUAAUAUAUUUUA
- apparent Kd [3]: 52.1 nM
- apparent Kd [4]: 222 nM

Sequence: CGAUAUACGAUGGACGGAAACGUACAUGAGGAUCACCCAUGUAGAAGGCGAUCCGCAACGCGGAUUGAGGAUAUAUACCACACA
- apparent Kd [3]: 23.8 nM
- apparent Kd [4]: 23.3 nM

Sequence: AUGGUGCAGGUACAGGAUAUGUUGCUCGUAACAUGAGGAUCACCCAUGUACCUAUGAGAUUAAAUGCAGAAGGGUGCACACCACG
- apparent Kd [1]: 784 nM
- apparent Kd [2]: 62.7 nM

Sequence: GGUGGUACAGAGAAGGCGCCGCAGCUCUUCCUCCCAUCCCAACGACAUGAGGAUCACCCAUGUAGCGAGGAUAUCUGUGCCAUC
- apparent Kd [3]: 7.05 nM
- apparent Kd [4]: 22.5 nM

Sequence: GCACUGCAGCGGCGCACGAGACAUGAGGAUCACCCAUGUGACAGAAGGGACUUGUUAAAGGUAGGUCAGGAUAUGUCUUAAAAG
- apparent Kd [1]: 219 nM
- apparent Kd [2]: 65.8 nM

Sequence: GUGCUCGUGUAAGGAUAUGCAGCCGUUUCGGCUGCAGAAGGUACUAUAAUACAUGAGGAUCACCCAUGUCUCUAUAGUUUGGUG
- apparent Kd [1]: 27.4 nM
- apparent Kd [2]: 33.1 nM

Sequence: UCCGGAGUAGGAUAUACGGUGUAAUGACACGGCGUCGAUCAACAUGAGGAUCACCCAUGUAGAAGGACUGCGUC
- apparent Kd [3]: 14.4 nM
- apparent Kd [4]: 15.9 nM

Sequence: AAAACACAUGAGGAUCACCCAUGUAUCUGGACCAUAGGAUAUCCGCACCCACUAGGGCGUGGAGAAGGGUGAGCCC
- apparent Kd [1]: 170 nM
- apparent Kd [2]: 194 nM

Sequence: GAUAAACAUGAGGAUCACCCAUGUGUGAAUAUGGGAGGAUAUACGUGGACCGUAGUCCGCGUAGAAGGCCUAAUUG
- apparent Kd [1]: 225 nM
- apparent Kd [2]: 40.4 nM

Sequence: AAAAAACAUGAGGAUCACCCAUGUGAGGAUAUCAGUAUUCAGUCCUCGGAUUGAGUACUGAGAAGGCACAUAAA
- apparent Kd [3]: 51.5 nM
- apparent Kd [4]: 94.2 nM

Reference: the EternaBench riboswitch data
